Experimental data reported in ChEMBL document CHEMBL4177756, “Small Molecule Neuropilin-1 Antagonists Combine Antiangiogenic and Antitumor Activity with Immune Modulation through Reduction of Transforming Growth Factor Beta (TGFβ) Production in Regulatory T-Cells” (J Med Chem, 2018).
pKd: −log10 of the molar value.

How the values were obtained:
[1] = biological target: Neuropilin-1 (Homo sapiens, UniProt O14786); experiment: Binding affinity to N-terminal His6-tagged recombinant human NRP1-b1 domain expressed in Escherichia coli Rosetta Gami 2 (DE3) pLysS cells by SPR method
Procedure, shortened: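 Human NRP1-b1 (residues 273–427, His6-tagged) was amine-coupled to a CM5 chip at high and low density; an unmodified spot served as reference. Runs were at 25 °C in PBS with 0.05% P20 and 3% DMSO. Compound was tested as 2-fold dilutions from 16 µM to 31 nM with 60 s injections. KD was taken from steady-state responses, DMSO-corrected; mean ± SD of the two surfaces.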

[2] = test system: Mus musculus; experiment: Volume of distribution in BALB/c mouse at 2 mg/kg, iv administered as bolus dose by LC-MS method; format: ADME, organism-based; settings: in vivo
Procedure, shortened: (§1)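 Female BALB/c mice, 6–8 weeks old, received 2 mg/kg as a tail-vein bolus formulated in 7.5% DMSO. Blood was taken by cardiac puncture at 5, 15, 30, 60, 180 and 240 min. Plasma was separated by centrifugation, snap-frozen and assayed by LC-MS/MS with electrospray ionization.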

[3] = test system: Mus musculus; experiment: Half life in BALB/c mouse at 2 mg/kg, iv administered as bolus dose by LC-MS method; format: ADME, organism-based; settings: in vivo; procedure, shortened: as §1
[4] = test system: Mus musculus; experiment: Tmax in BALB/c mouse at 2 mg/kg, iv administered as bolus dose by LC-MS method; format: ADME, organism-based; settings: in vivo; procedure, shortened: as §1
[5] = test system: Mus musculus; experiment: AUC (infinity) in BALB/c mouse at 2 mg/kg, iv administered as bolus dose by LC-MS method; format: ADME, organism-based; parameters: dose 2 mg/kg, route intravenous, time infinity; settings: in vivo; procedure, shortened: as §1
[6] = test system: Mus musculus; experiment: Cmax in BALB/c mouse at 2 mg/kg, iv administered as bolus dose by LC-MS method; format: ADME, organism-based; parameters: dose 2 mg/kg, route intravenous; settings: in vivo; procedure, shortened: as §1

Chain of Neuropilin-1 (O14786 whole entry, the tested form may be a part): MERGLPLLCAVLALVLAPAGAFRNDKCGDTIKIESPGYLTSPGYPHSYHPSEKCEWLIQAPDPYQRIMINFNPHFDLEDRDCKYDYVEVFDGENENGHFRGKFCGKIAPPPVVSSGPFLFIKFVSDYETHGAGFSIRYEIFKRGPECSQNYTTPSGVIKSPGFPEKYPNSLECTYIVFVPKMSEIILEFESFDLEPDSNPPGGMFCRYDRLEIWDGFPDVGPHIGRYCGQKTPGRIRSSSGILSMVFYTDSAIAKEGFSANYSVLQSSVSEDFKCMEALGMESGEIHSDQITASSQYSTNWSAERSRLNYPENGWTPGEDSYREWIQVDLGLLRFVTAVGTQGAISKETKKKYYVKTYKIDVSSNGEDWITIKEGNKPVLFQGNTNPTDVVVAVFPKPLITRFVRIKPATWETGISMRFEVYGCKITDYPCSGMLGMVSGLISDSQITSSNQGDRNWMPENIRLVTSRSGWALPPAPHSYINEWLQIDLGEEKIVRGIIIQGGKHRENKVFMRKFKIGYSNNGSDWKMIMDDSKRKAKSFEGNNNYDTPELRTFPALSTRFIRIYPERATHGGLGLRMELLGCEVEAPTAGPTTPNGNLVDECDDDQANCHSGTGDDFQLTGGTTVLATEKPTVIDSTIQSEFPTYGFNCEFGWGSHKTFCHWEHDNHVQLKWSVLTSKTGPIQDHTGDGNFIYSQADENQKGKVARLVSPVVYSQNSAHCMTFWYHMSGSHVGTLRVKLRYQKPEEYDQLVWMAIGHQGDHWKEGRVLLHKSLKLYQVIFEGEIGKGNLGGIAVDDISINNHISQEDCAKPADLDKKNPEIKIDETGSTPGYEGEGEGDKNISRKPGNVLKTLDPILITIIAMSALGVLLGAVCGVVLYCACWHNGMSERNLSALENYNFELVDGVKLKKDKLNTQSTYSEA

SMILES | pKd [1] | further results
N=C(N)NCCC[C@H](NC(=O)c1sccc1NS(=O)(=O)c1cc(-c2cccc(CN3CCC(C(N)=O)CC3)c2)cc2c1OCC2)C(=O)O | 5.81 | –
N=C(N)NCCC[C@H](NC(=O)c1sccc1NS(=O)(=O)c1cc(-c2cccc(CN)c2)cc2c1OCC2)C(=O)O | 5.61 | –
N=C(N)NCCC[C@H](NC(=O)c1sccc1NS(=O)(=O)c1cc(-c2ccccc2)cc2c1OCC2)C(=O)O | 4.84 | –
N=C(N)NCCC[C@H](NC(=O)c1sccc1NS(=O)(=O)c1cc(-c2cccc3c2CNC3)cc2c1OCC2)C(=O)O | 5.61 | –
N#CCC1CCN(Cc2ccccc2-c2cc3c(c(S(=O)(=O)Nc4ccsc4C(=O)N[C@@H](CCCNC(=N)N)C(=O)O)c2)OCC3)CC1 | 5.73 | –
CNC(=O)C1CCN(Cc2cccc(-c3cc4c(c(S(=O)(=O)Nc5ccsc5C(=O)N[C@@H](CCCNC(=N)N)C(=O)O)c3)OCC4)c2)CC1 | 5.88 | –
CN(C)Cc1cccc(-c2cc3c(c(S(=O)(=O)Nc4ccsc4C(=O)N[C@@H](CCCNC(=N)N)C(=O)O)c2)OCC3)c1 | 5.34 | Vd [2]: 1.05261 L/kg; t1/2 [3]: 40.8 min; Tmax [4]: 4.8 min; AUC [5]: 564.44 ng·h/mL; Cmax [6]: 1959.8 ng/mL
N=C(N)NCCC[C@H](NC(=O)c1sccc1NS(=O)(=O)c1cc(-c2ccc3c(c2)CNC3)cc2c1OCC2)C(=O)O | 5.66 | –
N=C(N)NCCC[C@H](NC(=O)c1sccc1NS(=O)(=O)c1cc(-c2ccccc2CN)cc2c1OCC2)C(=O)O | 5.73 | –
N=C(N)NCCC[C@H](NC(=O)c1sccc1NS(=O)(=O)c1cc(-c2cccc(CN3CCC(N4CCOCC4)CC3)c2)cc2c1OCC2)C(=O)O | 5.86 | –
